Assays:
Format in all cases: functional
[1] = test system: NCI-H460; assay: Growth inhibition of human NCI-H460 cells assessed as growth percentage at 10 uM incubated for 48 hrs by sulforhodamine B assay relative to control; settings: NCI-H460, 48 h, read-out: Activity
In short: (§1)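 NCI-60 one-dose screen. Cells in RPMI 1640 with 5% FBS and 2 mM L-glutamine, seeded at 5,000–40,000 cells/well according to doubling time, and preincubated overnight at 37 °C, 5% CO2. A time-zero plate was TCA-fixed at drug addition. Compound from DMSO stock, final 10 µM, 48 h; DMSO vehicle controls. Fixation with TCA, 10% final (16% for suspension cells). SRB stain, Tris solubilization, A515. Result given as % growth versus untreated cells.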

[2] = test system: A498; assay: Growth inhibition of human A498 cells assessed as growth percentage at 10 uM incubated for 48 hrs by sulforhodamine B assay relative to control; settings: A498, 48 h, read-out: Activity
In short: (§2)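 NCI-60 one-dose screen: cells in RPMI 1640 with 5% FBS and 2 mM L-glutamine, plated at 5,000–40,000 cells/well and preincubated 24 h at 37 °C, 5% CO2. Compound is added from a DMSO stock to a final 10 µM and incubated 48 h. Cells are TCA-fixed and stained with sulforhodamine B, read at 515 nm. Output is % growth versus untreated control, with a time-zero plate.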

[3] = test system: SK-MEL-28; assay: Growth inhibition of human SK-MEL-28 cells assessed as growth percentage at 10 uM incubated for 48 hrs by sulforhodamine B assay relative to control; settings: SK-MEL-28, 48 h, read-out: Activity
In short: (§3)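 NCI-60 single-dose screen. Cells were grown in RPMI 1640 with 5% FBS and 2 mM L-glutamine and plated at 5,000–40,000 cells/well. After an overnight preincubation at 37 °C in 5% CO2, compound was added at a final 10 µM from a DMSO stock, with DMSO/PBS controls. After 48 h, cells were TCA-fixed and stained with 0.4% SRB, and absorbance was read at 515 nm. Growth is given as a percentage of untreated control.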

[4] = test system: NCI-H522; assay: Growth inhibition of human NCI-H522 cells assessed as growth percentage at 10 uM incubated for 48 hrs by sulforhodamine B assay relative to control; settings: NCI-H522, 48 h, read-out: Activity; in short: as §1
[5] = test system: RPMI-8226; assay: Growth inhibition of human RPMI8226 cells assessed as growth percentage at 10 uM incubated for 48 hrs by sulforhodamine B assay relative to control; settings: RPMI-8226, 48 h, read-out: Activity; in short: as §3
[6] = test system: NCI-H322M; assay: Growth inhibition of human NCI-H322M cells assessed as growth percentage at 10 uM incubated for 48 hrs by sulforhodamine B assay relative to control; settings: read-out: Activity; in short: as §1
[7] = test system: HL-60(TB); assay: Growth inhibition of human HL-60(TB) cells assessed as growth percentage at 10 uM incubated for 48 hrs by sulforhodamine B assay relative to control; settings: HL-60, 48 h, read-out: Activity
In short: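 NCI-60 single-dose screen. Cells in RPMI 1640 with 5% FBS and 2 mM L-glutamine are plated at 5,000–40,000 cells/well and preincubated overnight at 37 °C, 5% CO2. Compound is added from a DMSO stock at 10 µM final for 48 h. Cells are TCA-fixed (suspension cells 16% final) and stained with SRB. Absorbance is read at 515 nm, and percentage growth is calculated against untreated controls with a time-zero plate.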

[8] = test system: SR; assay: Growth inhibition of human SR cells assessed as growth percentage at 10 uM incubated for 48 hrs by sulforhodamine B assay relative to control; settings: read-out: Activity; in short: as §3
[9] = test system: BT-549; assay: Growth inhibition of human BT549 cells assessed as growth percentage at 10 uM incubated for 48 hrs by sulforhodamine B assay relative to control; settings: BT-549, 48 h, read-out: Activity; in short: as §2
[10] = test system: OVCAR-3; assay: Growth inhibition of human OVCAR3 cells assessed as growth percentage at 10 uM incubated for 48 hrs by sulforhodamine B assay relative to control; settings: OVCAR-3, 48 h, read-out: Activity; in short: as §1
[11] = test system: UACC-62; assay: Growth inhibition of human UACC62 cells assessed as growth percentage at 10 uM incubated for 48 hrs by sulforhodamine B assay relative to control; settings: UACC-62, 48 h, read-out: Activity; in short: as §3
[12] = test system: PC-3; assay: Growth inhibition of human PC3 cells assessed as growth percentage at 10 uM incubated for 48 hrs by sulforhodamine B assay relative to control; settings: PC-3, 48 h, read-out: Activity; in short: as §3
[13] = test system: DU-145; assay: Growth inhibition of human DU145 cells assessed as growth percentage at 10 uM incubated for 48 hrs by sulforhodamine B assay relative to control; settings: DU-145, 48 h, read-out: Activity; in short: as §2
[14] = test system: MDA-MB-231; assay: Growth inhibition of human MDA-MB-231 cells assessed as growth percentage at 10 uM incubated for 48 hrs by sulforhodamine B assay relative to control; settings: MDA-MB-231, 48 h, read-out: Activity; in short: as §1
[15] = test system: ACHN; assay: Growth inhibition of human ACHN cells assessed as growth percentage at 10 uM incubated for 48 hrs by sulforhodamine B assay relative to control; settings: read-out: Activity; in short: as §2
[16] = test system: LOX IMVI; assay: Growth inhibition of human LOXIMVI cells assessed as growth percentage at 10 uM incubated for 48 hrs by sulforhodamine B assay relative to control; settings: read-out: Activity; in short: as §1
[17] = test system: HT-29; assay: Growth inhibition of human HT-29 cells assessed as growth percentage at 10 uM incubated for 48 hrs by sulforhodamine B assay relative to control; settings: HT-29, 48 h, read-out: Activity; in short: as §1
[18] = test system: SK-MEL-5; assay: Growth inhibition of human SK-MEL-5 cells assessed as growth percentage at 10 uM incubated for 48 hrs by sulforhodamine B assay relative to control; settings: SK-MEL-5, 48 h, read-out: Activity; in short: as §3
[19] = test system: SK-OV-3; assay: Growth inhibition of human SKOV3 cells assessed as growth percentage at 10 uM incubated for 48 hrs by sulforhodamine B assay relative to control; settings: SK-OV-3, 48 h, read-out: Activity; in short: as §3
[20] = test system: Hs-578T; assay: Growth inhibition of human Hs 578T cells assessed as growth percentage at 10 uM incubated for 48 hrs by sulforhodamine B assay relative to control; settings: read-out: Activity; in short: as §1
[21] = test system: HCT-116; assay: Growth inhibition of human HCT116 cells assessed as growth percentage at 10 uM incubated for 48 hrs by sulforhodamine B assay relative to control; settings: HCT-116, 48 h, read-out: Activity; in short: as §2
[22] = test system: SNB-19; assay: Growth inhibition of human SNB19 cells assessed as growth percentage at 10 uM incubated for 48 hrs by sulforhodamine B assay relative to control; settings: SNB-19, 48 h, read-out: Activity; in short: as §3
[23] = test system: U-251; assay: Growth inhibition of human U251 cells assessed as growth percentage at 10 uM incubated for 48 hrs by sulforhodamine B assay relative to control; settings: U-251, 48 h, read-out: Activity; in short: as §3
[24] = test system: OVCAR-4; assay: Growth inhibition of human OVCAR4 cells assessed as growth percentage at 10 uM incubated for 48 hrs by sulforhodamine B assay relative to control; settings: OVCAR-4, 48 h, read-out: Activity; in short: as §1

Compound	growth at 10 µM [1]	growth at 10 µM [2]	growth at 10 µM [3]	growth at 10 µM [4]	growth at 10 µM [5]	growth at 10 µM [6]	growth at 10 µM [7]	growth at 10 µM [8]	growth at 10 µM [9]	growth at 10 µM [10]	growth at 10 µM [11]	growth at 10 µM [12]	growth at 10 µM [13]	growth at 10 µM [14]	growth at 10 µM [15]	growth at 10 µM [16]	growth at 10 µM [17]	growth at 10 µM [18]	growth at 10 µM [19]	growth at 10 µM [20]	also measured
O=C1C2=C(NC(=S)NC2c2ccc3c(c2)OCO3)c2ccccc21 (racemic)	111%	109%	123%	91.5%	103%	106%	99.7%	107%	101%	113%	99.7%	96.3%	112%	104%	106%	99.2%	108%	101%	103%	96.8%	growth at 10 µM [21]: 110%; growth at 10 µM [22]: 100%; growth at 10 µM [23]: 97.8%; growth at 10 µM [24]: 102%
CC1=C(C(=O)OCC(C)C)C(c2ccc3c(c2)OCO3)NC(=S)N1 (racemic)	110%	121%	119%	82.2%	84%	117%	101%	104%	95%	109%	90.3%	84.4%	109%	118%	98.5%	96.3%	106%	92.5%	106%	101%	growth at 10 µM [21]: 101%; growth at 10 µM [22]: 103%; growth at 10 µM [23]: 97.4%; growth at 10 µM [24]: 103%
CC1=C(C(=O)OCc2ccccc2)C(c2ccc3c(c2)OCO3)NC(=S)N1 (racemic)	96.7%	72.8%	106%	89.5%	76.5%	95.1%	56.1%	77.2%	103%	98.4%	91.2%	85.2%	101%	105%	98.9%	98.5%	105%	88.9%	109%	90.2%	growth at 10 µM [21]: 93.1%; growth at 10 µM [22]: 103%; growth at 10 µM [23]: 95.8%; growth at 10 µM [24]: 84.5%
CC1=C(C(=O)OCc2ccccc2)C(c2ccc3c(c2)OCO3)NC(=O)N1 (racemic)	109%	105%	110%	87.7%	89.1%	104%	97%	104%	80.2%	119%	86.6%	84.5%	107%	104%	99.4%	97.9%	109%	89.8%	105%	98.1%	growth at 10 µM [21]: 88.3%; growth at 10 µM [22]: 96.1%; growth at 10 µM [23]: 99.5%; growth at 10 µM [24]: 91%
CC1=C(C(=O)c2ccccc2)C(c2ccc3c(c2)OCO3)NC(=S)N1 (racemic)	8.05%	-12.5%	70.9%	38.3%	44%	67.7%	2.6%	6.28%	50.6%	12.9%	51.6%	61.5%	78.7%	79.1%	45.5%	36.2%	18.5%	28.2%	51.6%	23.4%	growth at 10 µM [21]: 20.1%; growth at 10 µM [22]: 63.8%; growth at 10 µM [23]: 37.5%; growth at 10 µM [24]: 82.3%

Reference: ChEMBL document CHEMBL4406880, “Design, synthesis, and bioactivity of dihydropyrimidine derivatives as kinesin spindle protein inhibitors” (Bioorg Med Chem, 2019)
